Screening results deposited in PubChem by several laboratories.
MrgX1 agonist – activates human MrgX1 receptor signaling | Q96LB2 | MrgX1-HEK293 cells, Fluo-4 calcium fluorescence, agonist mode; active compounds read high | B-score at 10 µM | 0.44% of 310,000 active | AID 588627;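 active means calcium response B-score plate-corrected fluorescence ratio at least 3 library SD, with starting fluorescence B-score inside 5 SD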
Target sequence (Q96LB2 whole entry, looked up): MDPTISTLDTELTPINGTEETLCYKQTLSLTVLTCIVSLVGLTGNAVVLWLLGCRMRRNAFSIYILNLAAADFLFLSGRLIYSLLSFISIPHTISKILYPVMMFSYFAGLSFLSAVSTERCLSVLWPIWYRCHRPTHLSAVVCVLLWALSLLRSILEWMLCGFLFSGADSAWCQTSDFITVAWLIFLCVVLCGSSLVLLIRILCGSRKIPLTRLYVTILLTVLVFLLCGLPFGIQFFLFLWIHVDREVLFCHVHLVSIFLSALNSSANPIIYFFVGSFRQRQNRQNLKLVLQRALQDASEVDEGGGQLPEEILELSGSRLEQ
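System – MrgX1-expressing HEK293 cells · Incubation – cells plated overnight, dye loaded 0.5 h 37 °C, 0.5 h room temperature · Technique – kinetic Fluo-4 NW fluorescence of intracellular calcium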
RGS4 pot – RGS4 potentiation or activation; HEK293 M3R/inducible RGS4, carbachol calcium flux Fluo4; active compounds read low; AID 463111; 0.92% of 310,000 active; B-score at 10 µM;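 active means B-score of the integrated calcium signal more than 4 SD below the library mean, with starting fluorescence not abnormally high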;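 further: negative B-score means reduced calcium response which marks RGS4 activation or potentiation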
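Material: M3R-expressing HEK293 line, RGS4 induced by doxycycline | Schedule: Overnight RGS4 induction, 30 min dye load 37 °C, 20 min compound RT | Measured by: Fluo4 fluorescence kinetic imaging of calcium | Read-out: Integrated calcium ratio converted to B score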
MrgX1 antagonist – blocks BAM8-22 activation of human MrgX1 receptor; B-score at 10 µM; 1.3% of 310,000 active; AID 588676; MRGX1-HEK293 calcium flux, Fluo-4, BAM8-22 antagonism; active compounds read low;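 active means calcium-response B-score plate-corrected more than 3 library SD below zero, starting fluorescence within 5 deviations, no agonist response on first addition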;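 further: peak minus trough fluorescence over baseline after final BAM8-22 challenge near maximal dose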
KCC2 mod – modulates chloride dependent transport by human KCC2; KCC2 cells, thallium flux FluoZin-2 fluorescence; B-score of Tl+ flux slope (higher = more flux/activation; lower = inhibition) at 10 µM; 2.2% of 190,000 active; Q9H2X9;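 active means thallium flux slope and its plate-corrected score both differing from the plate sample mean at a set confidence after two filtering rounds, in either direction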;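 further: slope of fluorescence scaled to starting intensity during 10 to 20 s after thallium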
MrgX1 allo act – human MrgX1 positive allosteric modulation, primary screen. AID 588675. MrgX1-HEK293, Fluo-4 calcium flux, FDSS; active compounds read high. 0.63% of 310,000 active. Q96LB2. B-score at 10 µM;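 active means plate-corrected calcium response at least 3 library SD above typical, normal starting fluorescence, not activating the receptor alone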;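 further: compound read alongside a low EC10 to EC30 dose of BAM8-22 agonist; peak minus trough fluorescence over baseline measured at the second addition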
RGS4 block – inhibitors of human RGS4; B-score at 10 µM; 0.45% of 310,000 active; HEK293 M3R/RGS4 inducible, Fluo-4 calcium flux; active compounds read high; triggered by carbachol at its EC20; P49798;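 active means B-score, a plate-corrected calcium signal, over three deviations above library mean, with baseline fluorescence within five deviations of library mean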;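 further: RGS4 expression induced by doxycycline in cells with stable M3 receptor; B-score is computed from the integrated fluorescence ratio over baseline after carbachol; higher B-score means a larger calcium signal and so more RGS4 inhibition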
Target sequence (P49798 whole entry, looked up): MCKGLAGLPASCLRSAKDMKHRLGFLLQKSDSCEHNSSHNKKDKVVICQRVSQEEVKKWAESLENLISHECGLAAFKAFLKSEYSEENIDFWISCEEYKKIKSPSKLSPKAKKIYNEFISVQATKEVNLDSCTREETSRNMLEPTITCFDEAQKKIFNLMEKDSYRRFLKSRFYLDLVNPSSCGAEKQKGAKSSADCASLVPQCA
RGS4 inh valid – RGS4 inhibitor validation. calcium response, % at 10 µM. AID 492999. 65% of 1,700 active. shares compounds with RGS4 block. HEK293 M3R/RGS4, carbachol calcium Fluo-4 fluorescence; carbachol added at its EC20; 0 = buffer wells, 100 = carbachol control;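 active means duplicate-averaged calcium response above the buffer-only control mean plus 5 SD of those controls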;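 further: integrated fluorescence ratio F max minus min over baseline F0; higher response in RGS4-induced cells means RGS4 inhibition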
M3R Ca ctr – checks RGS4 inhibitor effects in non-induced HEK293 M3R cells. shares compounds with RGS4 block. carbachol calcium Fluo-4; submaximal (EC20) carbachol stimulus; buffer wells 0%, carbachol control wells 100%. activity (percent), % at 10 µM. 20% of 1,900 active. AID 493000; call rule not given here;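 further: RGS4 induction absent so cells express M3R without RGS4; higher means more calcium signal and flags a non-specific hit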
M3R basal Ca ctr – second RGS4 inhibitor counter-screen in uninduced cells lacking carbachol; 22% of 1,900 active; HEK293 M3R/RGS4 non-induced, Fluo-4 calcium, no carbachol; normalised: buffer wells 0%, carbachol wells 100%; shares compounds with RGS4 block; calcium response (agonist-mode artifact), % at 10 µM; AID 493001;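 active means duplicate-averaged calcium rise in uninduced cells above buffer wells' mean plus 5 SD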
Numbers stand for hits; 0 = inactive; - = no result given. Compounds with a hit are over-represented: about 4.7% of the library has one in this group of screens.

SMILES	MrgX1 agonist	RGS4 pot	MrgX1 antagonist	KCC2 mod	MrgX1 allo act	RGS4 block	RGS4 inh valid	M3R Ca ctr	M3R basal Ca ctr
CN1C(=O)S/C(=C\c2ccccc2OCc2ccc(C(=O)O)cc2)C1=O	0	0	0	0	0	6.19	13.5%	0	0
COCC(=O)N1CCC(Oc2ccc(C(=O)NC3Cc4ccccc4C3)cc2)CC1	0	0	0	-	0	0	-	-	-
CCOc1ccc(S(=O)(=O)Nc2ccccc2C(=O)NCc2ccco2)cc1	0	0	0	0	0	0	-	-	-
COc1ccc(CN(C)C(=O)CNC(=O)CNC(=O)c2ccc(Cl)cc2Cl)cc1F	0	0	0	-	0	0	-	-	-
Cc1ccc(C(=O)Nc2cccnc2)cc1Cl	0	0	0	-	0	0	-	-	-
Cc1ccc(S(=O)(=O)N2CCOCC2)cc1NC(=O)COc1cccc(Oc2ccccc2)c1	0	0	0	-	0	0	-	-	-
COc1ccc(NC(=O)/C(Cl)=C(/Cl)S(=O)Cc2ccccc2)cn1 (centres undefined)	0	0	0	-	0	27	46%	0	0
CCOC(=O)/C(=C\c1cccnc1)C(=O)c1cc(C(C)=O)c(Nc2ccccc2)s1	0	0	0	0	0	6.4	42%	0	9.5%
COC(=O)/C(=C\Nc1ccc(Cl)cc1Cl)NC(=O)c1ccc(OC)cc1	0	0	0	-	0	0	-	-	-
O=C(OCC(=O)N1CCCC1=O)C1CCN(S(=O)(=O)c2c(Cl)cccc2Cl)CC1	0	0	0	-	0	0	-	-	-
O=C1CCN(C(=O)CSc2ccc(Cl)cc2)N1	0	0	0	0	0	0	-	-	-
CSc1nc(-c2ccc(Cl)cc2)nn1C(=O)c1ccco1	0	0	0	0	0	5.6	0	0	0
COc1cc2c(cc1OC)-c1cc(Nc3ccc(N(C)C)cc3)nc(=O)n1CC2	0	0	0	0	0	5.6	7.0%	36%	0
CCn1c2ccccc2c2cc(NC(=O)CSc3nnc(-c4ccc(OC)cc4)n3N)ccc21	0	0	0	0	0	5.3	10%	0	0
COc1cc2c(cc1OC)-c1cc(Nc3ccc(F)cc3)nc(=O)n1CC2	0	0	0	-	0	0	0	0	0
COc1ccc(C2=Nn3c(nnc3-c3cccnc3)SC2)cc1OC	0	0	0	-	0	0	0	0	0
O=C(NC12CC3CC(CC(C3)C1)C2)c1cc([N+](=O)[O-])ccc1N1CCOCC1	0	0	0	0	0	0	-	-	-
CCOc1cc(/C=C\[N+](=O)[O-])ccc1OCC(=O)N1CCOCC1	0	0	0	0	0	28	43%	32%	12%
O=C(O)CCc1ccc(-c2ccccc2)o1	0	0	0	0	0	5.06	5.0%	0	0
COc1cccc(C2C(C(N)=O)=C(C)Nc3nc(CCCO)nn32)c1 (centres undefined)	0	0	0	-	0	0	-	-	-
c1ccc(Cc2nnc3sc(-c4ccco4)nn23)cc1	0	0	0	0	0	0	-	-	-
CCCC(=O)Nc1cccc(NC(=O)c2ccc3c(c2)OCO3)c1	0	0	0	-	0	0	0	0	0
Cc1ccc(N2C(=O)[C@@H]3C(C(=O)C(c4ccccc4)c4ccccc4)=NN[C@@H]3C2=O)cc1	0	0	0	0	0	7.19	29.0%	101.5%	0
COc1ccccc1OCC(=O)Nc1ccc(NC(=O)COc2ccccc2OC)cc1	0	0	0	-	0	0	-	-	-
O=C(NCc1ccccc1Cl)c1ccc(NC2=NC3CS(=O)(=O)CC3S2)cc1 (centres undefined)	0	0	0	-	0	0	-	-	-
SMILES	MrgX1 agonist	RGS4 pot	MrgX1 antagonist	KCC2 mod	MrgX1 allo act	RGS4 block	RGS4 inh valid	M3R Ca ctr	M3R basal Ca ctr
O=C1/C(=C/c2ccc([N+](=O)[O-])cc2)C=C(c2ccccc2)N1c1ccccc1	0	0	0	-	0	0	0	0	0
COc1ccc(Nc2cc(Cl)nc(N)n2)cc1	0	0	0	0	0	0	-	-	-
COc1ccc(-c2sc3ccccc3c2C#CCO)cc1	0	0	0	-	0	0	0	0	0
Cn1c(=O)c2c(-c3ccccc3)n(-n3cnnc3)cc2n(C)c1=O	0	0	0	-	0	5.4	11%	0	0
COC(=O)C1CCN(Cc2cc(=O)oc3cc(OC)ccc23)CC1	0	0	0	0	0	4.79	21.0%	0	0
COc1ccc(N2C(=O)CC(N3CCN(S(=O)(=O)c4c(F)cccc4F)CC3)C2=O)cc1OC (centres undefined)	0	0	0	0	0	6.84	9.0%	0	0
COC(=O)c1ccccc1-c1cn(C)c2ccccc2c1=O	0	0	0	-	0	0	-	-	-
O=C(N/N=C/c1nn(-c2ccccc2)cc1-c1ccc(Cl)cc1)c1ccncc1	0	0	0	0	0	0	-	-	-
COc1cc(/C=C2/S/C(=N/S(=O)(=O)c3ccccc3)NC2=O)c([N+](=O)[O-])cc1OC	0	0	0	-	0	5.9	38%	50%	0
CCOC(=O)[C@@H]1[C@H]2COc3cc(OC)ccc3[C@@H]2N2C(=O)N(c3cccc(Cl)c3)C(=O)[C@]12C	0	0	0	-	0	0	0	0	0
Nc1nc2ccc(S(=O)(=O)c3ccc4nc(N)sc4c3)cc2s1	0	0	0	0	0	6.3	0	0	0
COC(=O)C1CCN(c2nc3ccccc3nc2C(C#N)C(=O)NCCc2ccccc2)CC1 (centres undefined)	0	0	0	0	0	0	-	-	-
Cc1cccc(C2c3[nH]c4ccccc4c3CCN2C(=O)Cc2nc(-c3ccccc3)n[nH]2)n1 (centres undefined)	0	0	0	-	0	5.68	10.5%	0	0
COc1cc(/C=C2/S/C(=N/S(=O)(=O)Cc3ccccc3)NC2=O)c([N+](=O)[O-])cc1OC	0	0	0	-	0	0	0	0	0
O=C(Oc1cccc2cccnc12)c1ccc(N2C(=O)C3C4CCC(C4)C3C2=O)cc1 (centres undefined)	0	0	0	0	0	0	-	0	7.0%
COCCNC(=S)N(CCCN(C)C)Cc1cc2cc3c(cc2[nH]c1=O)OCCO3	0	0	0	-	0	0	0	0	0
COc1ccc(/C=C(\NC(=O)c2ccccc2)C(=O)NCc2cccnc2)cc1	0	0	0	-	0	0	0	0	0
